pIC50: −log10 of the molar value.
How the values were obtained:
HL-60 [1] = test: Cytotoxicity against human HL60 cells after 24 hrs by MTT assay; format: cell-based; details: HL-60, 24 h
Lanosterol synthase [2] = molecular target: T1, Lanosterol synthase (Homo sapiens, UniProt P48449); test: Inhibition of human lanosterol synthase expressed in Saccharomyces cerevisiae SMY8[pSOB1.1] using [14C]-(3S)-2,3-oxidosqualene as substrate
T1 sequence (P48449 whole entry): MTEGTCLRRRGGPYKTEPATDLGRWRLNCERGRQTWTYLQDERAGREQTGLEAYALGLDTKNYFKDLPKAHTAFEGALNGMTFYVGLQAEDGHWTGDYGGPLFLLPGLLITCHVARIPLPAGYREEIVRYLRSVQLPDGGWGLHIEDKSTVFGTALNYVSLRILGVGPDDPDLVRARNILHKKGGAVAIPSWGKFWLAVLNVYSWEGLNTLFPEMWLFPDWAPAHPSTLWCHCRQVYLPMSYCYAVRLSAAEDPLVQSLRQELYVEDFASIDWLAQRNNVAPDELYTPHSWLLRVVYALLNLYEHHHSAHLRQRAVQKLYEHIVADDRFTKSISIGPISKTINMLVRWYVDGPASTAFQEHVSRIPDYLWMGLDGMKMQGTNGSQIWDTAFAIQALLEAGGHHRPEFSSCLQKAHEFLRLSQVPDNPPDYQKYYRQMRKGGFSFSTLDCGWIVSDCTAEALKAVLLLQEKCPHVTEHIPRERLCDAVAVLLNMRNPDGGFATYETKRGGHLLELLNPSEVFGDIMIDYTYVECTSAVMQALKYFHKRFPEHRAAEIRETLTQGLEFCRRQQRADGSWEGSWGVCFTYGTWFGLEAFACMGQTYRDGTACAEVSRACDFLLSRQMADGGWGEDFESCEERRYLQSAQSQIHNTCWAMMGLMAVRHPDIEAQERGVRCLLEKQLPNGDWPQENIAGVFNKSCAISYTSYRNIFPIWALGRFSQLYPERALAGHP

Cycloartenol synthase = Cycloartenol synthase (Arabidopsis thaliana, UniProt P38605); test: Inhibition of Arabidopsis thaliana cycloartenol synthase expressed in Saccharomyces cerevisiae SMY8[pSM60.21] using [14C]-(3S)-2,3-oxidosqualene as substrate
Chain of Cycloartenol synthase (P38605 whole entry): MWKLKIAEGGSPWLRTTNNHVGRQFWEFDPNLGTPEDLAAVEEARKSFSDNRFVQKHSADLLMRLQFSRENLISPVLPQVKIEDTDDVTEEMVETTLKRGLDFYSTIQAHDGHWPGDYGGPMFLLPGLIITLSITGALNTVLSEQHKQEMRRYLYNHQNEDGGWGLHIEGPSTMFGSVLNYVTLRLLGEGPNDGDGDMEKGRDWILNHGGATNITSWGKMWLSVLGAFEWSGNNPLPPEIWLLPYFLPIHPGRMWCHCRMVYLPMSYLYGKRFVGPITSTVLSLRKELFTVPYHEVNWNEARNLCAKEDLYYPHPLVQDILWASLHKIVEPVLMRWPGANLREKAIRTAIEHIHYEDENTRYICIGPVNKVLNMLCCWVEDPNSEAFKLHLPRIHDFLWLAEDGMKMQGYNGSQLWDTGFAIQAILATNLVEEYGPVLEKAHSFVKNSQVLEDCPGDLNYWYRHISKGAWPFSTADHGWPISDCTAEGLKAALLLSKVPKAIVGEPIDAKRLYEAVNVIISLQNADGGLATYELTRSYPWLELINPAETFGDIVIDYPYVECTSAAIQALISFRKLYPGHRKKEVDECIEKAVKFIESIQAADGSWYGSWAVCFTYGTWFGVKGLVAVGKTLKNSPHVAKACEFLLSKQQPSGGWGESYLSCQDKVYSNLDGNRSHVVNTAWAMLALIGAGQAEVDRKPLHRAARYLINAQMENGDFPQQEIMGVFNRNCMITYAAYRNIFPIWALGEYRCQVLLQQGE
Summary of the method: (§1)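 ERG7-deficient hem1 yeast SMY8 strains were grown aerobically at 30 °C in YPD with hemin and ergosterol, then induced in YPG with hemin (plus ergosterol for A. thaliana). Lyticase/Potter homogenates were incubated with [14C]-(3S)-2,3-oxidosqualene (1000 cpm) at increasing inhibitor levels. Reactions were stopped with KOH/MeOH and saponified at 80 °C for 30 min; extracted conversion was read by TLC radioscan. IC50 came from nonlinear regression; two experiments, each in duplicate.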

[3] = Inhibition of Trypanosoma cruzi lanosterol synthase expressed in Saccharomyces cerevisiae SMY8[pBJ1.21] using [14C]-(3S)-2,3-oxidosqualene as substrate; summary of the method: as §1
Lanosterol synthase [4] = molecular target: T2, Lanosterol synthase (Pneumocystis carinii, UniProt Q96WJ0); test: Inhibition of Pneumocystis carinii lanosterol synthase expressed in Saccharomyces cerevisiae SMY8[pBJ4.21] using [14C]-(3S)-2,3-oxidosqualene as substrate; summary of the method: as §1
T2 sequence (Q96WJ0 whole entry): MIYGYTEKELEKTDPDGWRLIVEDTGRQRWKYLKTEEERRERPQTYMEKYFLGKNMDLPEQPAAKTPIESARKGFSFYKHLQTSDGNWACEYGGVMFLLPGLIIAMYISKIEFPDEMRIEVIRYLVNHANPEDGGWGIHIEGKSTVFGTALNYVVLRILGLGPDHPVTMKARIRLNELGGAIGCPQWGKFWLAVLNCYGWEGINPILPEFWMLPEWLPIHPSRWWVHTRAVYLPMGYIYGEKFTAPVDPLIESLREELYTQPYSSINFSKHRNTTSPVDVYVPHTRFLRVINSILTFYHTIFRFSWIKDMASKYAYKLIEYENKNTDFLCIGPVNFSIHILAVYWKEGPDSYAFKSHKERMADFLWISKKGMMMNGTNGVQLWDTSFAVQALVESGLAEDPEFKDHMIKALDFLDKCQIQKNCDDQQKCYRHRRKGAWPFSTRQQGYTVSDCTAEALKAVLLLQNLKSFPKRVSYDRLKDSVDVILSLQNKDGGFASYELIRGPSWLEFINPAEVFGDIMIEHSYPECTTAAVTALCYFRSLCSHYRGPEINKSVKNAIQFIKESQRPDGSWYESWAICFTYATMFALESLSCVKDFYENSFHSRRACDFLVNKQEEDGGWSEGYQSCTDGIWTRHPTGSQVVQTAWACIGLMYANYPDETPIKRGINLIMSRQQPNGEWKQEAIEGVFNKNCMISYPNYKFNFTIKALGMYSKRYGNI

Lanosterol synthase ERG7 = molecular target: T3, Lanosterol synthase ERG7 (Saccharomyces cerevisiae S288c, UniProt P38604); test: Inhibition of wild type yeast lanosterol synthase expressed in Saccharomyces cerevisiae SMY8[pSM61.21] using [14C]-(3S)-2,3-oxidosqualene as substrate; summary of the method: as §1
T3 sequence (P38604 whole entry): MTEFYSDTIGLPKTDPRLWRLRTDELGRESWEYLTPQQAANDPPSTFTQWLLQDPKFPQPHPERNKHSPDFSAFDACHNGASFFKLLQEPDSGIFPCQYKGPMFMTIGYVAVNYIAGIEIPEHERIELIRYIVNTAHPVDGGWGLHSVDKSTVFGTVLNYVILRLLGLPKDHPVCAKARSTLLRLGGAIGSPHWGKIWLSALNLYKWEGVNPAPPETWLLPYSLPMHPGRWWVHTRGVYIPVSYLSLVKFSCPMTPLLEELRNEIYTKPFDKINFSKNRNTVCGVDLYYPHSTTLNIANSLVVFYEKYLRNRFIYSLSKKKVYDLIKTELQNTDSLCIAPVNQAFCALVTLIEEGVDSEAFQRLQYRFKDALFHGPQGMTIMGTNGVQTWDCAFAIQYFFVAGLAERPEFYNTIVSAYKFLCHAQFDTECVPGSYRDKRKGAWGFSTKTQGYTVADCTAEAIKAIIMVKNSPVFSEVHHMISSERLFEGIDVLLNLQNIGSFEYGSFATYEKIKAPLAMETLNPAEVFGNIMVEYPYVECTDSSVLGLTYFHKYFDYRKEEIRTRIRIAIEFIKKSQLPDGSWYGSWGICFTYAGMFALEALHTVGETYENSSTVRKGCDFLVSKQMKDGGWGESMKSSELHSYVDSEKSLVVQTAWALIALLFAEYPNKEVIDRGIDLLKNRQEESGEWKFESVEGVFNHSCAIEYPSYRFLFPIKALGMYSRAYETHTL

HL-60 [5] = test: Inhibition of cholesterol biosynthesis in human HL60 cells at 1 uM; format: functional
Summary of the method: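 HL-60 cells were incubated with 2-13C-acetate and inhibitor at 1 μM, in triplicate. Newly made 13C-labelled cholesterol was separated from pre-existing unlabelled cholesterol by GC-MS. Decrease in cholesterol biosynthesis was expressed against untreated controls.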

Compound	pIC50 (Lanosterol synthase [2])	pIC50 (Cycloartenol synthase)	pIC50 (Lanosterol synthase [4])	pIC50 (Lanosterol synthase ERG7)	pIC50 (HL-60 [1])	pIC50 [3]	inhibition at 1 µM (HL-60 [5]) [%]
CC(C)CCC[C@@H](C)[C@H]1CCC2=C(CCC[n+]3ccccc3)CCC[C@@]21C	4.90	6.70	4.96	5.38	5.46	< 4.70	
CN(C)Cc1ccc(C2CCC(N(C)C(=O)c3ccc(Cl)cc3)CC2)cc1 (configuration not stated)					< 4.30		60
CC(C)CCC[C@@H](C)[C@H]1CCC2=C(CCCN3CCCCC3)CCC[C@@]21C	4.92	6.30	4.77	5.68	< 4.00	< 4.70	
C=CCN(C)CCCCCCOc1ccc(C(=O)c2ccc(Br)cc2)c(F)c1					5.10		> 90

Continued, in another order:

pIC50 (Lanosterol synthase [2])	pIC50 (Cycloartenol synthase)	pIC50 (Lanosterol synthase [4])	pIC50 (Lanosterol synthase ERG7)	Compound	pIC50 (HL-60 [1])	pIC50 [3]	inhibition at 1 µM (HL-60 [5]) [%]
6.00	6.22	6.05	5.82	C=CCN(C)CCCC1=C2CC[C@H]([C@H](C)CCCC(C)C)[C@@]2(C)CCC1	< 4.00	6.10	> 90
< 4.70	< 4.70	< 4.70	< 4.70	CNCCCC1=C2CC[C@H]([C@H](C)CCCC(C)C)[C@@]2(C)CCC1	< 4.00	< 4.70	
5.35	6.52	4.89	5.89	CC(C)CCC[C@@H](C)[C@H]1CCC2=C(CCCN(C)C)CCC[C@@]21C	< 4.00	6.22	> 90
< 4.70	5.89	4.82	5.60	CC(C)CCC[C@@H](C)[C@H]1CCC2=C(CCC[N+](C)(C)[O-])CCC[C@@]21C	4.70	5.52	
